Active and inactive are the calls of the source. The rule behind the calls is not given here.
Legend:
Format in all cases: functional, cell-based
HL-60 = test: Cytotoxicity against human HL60 cells by MTT assay
In short: (§1)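 IC50 from three independent experiments; growth inhibition read by SRB (adherent lines) or MTT (HL60, K562).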

HeLa = test: Cytotoxicity agaisnt human HeLa cells by SRB assay; in short: as §1
MDA-MB-231 [1] = test: Reduction of hypoxia-induced HIF1alpha accumulation in human MDA-MB-231 cells at 10 uM by Western blotting analysis
In short: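 MDA-MB-231 cells (5 × 10⁵) treated at 10 µM, held in hypoxia (1% O₂) for 10 h, then lysed in 1× SDS loading buffer (pH 6.8 Tris–HCl, DTT, SDS) and boiled. Equal lysate amounts run on 10% SDS–PAGE, transferred to nitrocellulose, probed for HIF-1α and β-actin with HRP secondary antibodies, detected by ECL. Representative of three independent experiments.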

A549 = test: Cytotoxicity agaisnt human A549 cells by SRB assay; in short: as §1
K562 = test: Cytotoxicity agaisnt human K562 cells by MTT assay; in short: as §1
[2] = Cytotoxicity agaisnt human Rh30 cells by SRB assay; settings: SJRH30; in short: as §1
HCT-116 = test: Cytotoxicity agaisnt human HCT116 cells by SRB assay; in short: as §1
MDA-MB-231 [3] = test: Cytotoxicity agaisnt human MDA-MB-231 cells by SRB assay; in short: as §1
HT-29 = test: Cytotoxicity agaisnt human HT29 cells by SRB assay; in short: as §1
KB = test: Cytotoxicity agaisnt vincristine-resistant human KB cells by SRB assay; in short: as §1
[4] = Cytotoxicity agaisnt human KB-3-1 cells by SRB assay; in short: as §1

Structure (SMILES)	IC50 (HL-60)	IC50 (HeLa)	further results
COc1ccc(S(=O)(=O)NC(C)C2=CC(=O)c3c(O)ccc(O)c3C2=O)cc1 (centres undefined)	20 nM	3760 nM	–
CC(NS(=O)(=O)c1cccc(Br)c1)C1=CC(=O)c2c(O)ccc(O)c2C1=O (centres undefined)	160 nM	6350 nM	Activity (MDA-MB-231 [1]): Active
CC(C)C(NS(=O)(=O)c1ccc(F)cc1)C1=CC(=O)c2c(O)ccc(O)c2C1=O (centres undefined)	–	6650 nM	–
Cc1ccc(S(=O)(=O)NC(C2=CC(=O)c3c(O)ccc(O)c3C2=O)C(C)C)cc1 (centres undefined)	–	4850 nM	–
Cc1ccccc1S(=O)(=O)NC(C)C1=CC(=O)c2c(O)ccc(O)c2C1=O (centres undefined)	70 nM	4490 nM	Activity (MDA-MB-231 [1]): Active
CCOC(=O)c1ccc(S(=O)(=O)NC(C)C2=CC(=O)c3c(O)ccc(O)c3C2=O)cc1 (centres undefined)	120 nM	2260 nM	–
CC(=O)c1ccc(S(=O)(=O)NC(C2=CC(=O)c3c(O)ccc(O)c3C2=O)C(C)C)cc1 (centres undefined)	110 nM	3820 nM	–
COc1ccc(S(=O)(=O)NC(C)C2=CC(=O)c3c(O)ccc(O)c3C2=O)c(OC)c1 (centres undefined)	500 nM	19500 nM	–
Cc1ccccc1S(=O)(=O)NC(C1=CC(=O)c2c(O)ccc(O)c2C1=O)C(C)C (centres undefined)	190 nM	790 nM	–
CC(C)C(NS(=O)(=O)c1ccccc1Br)C1=CC(=O)c2c(O)ccc(O)c2C1=O (centres undefined)	340 nM	8310 nM	–
COc1cc([C@@H]2c3cc4c(cc3[C@@H](O)[C@H]3COC(=O)[C@H]23)OCO4)cc(OC)c1O [4'-DEMETHYLEPIPODOPHYLLOTOXIN]	820 nM	980 nM	–
CC(NS(=O)(=O)c1ccc(Cl)cc1)C1=CC(=O)c2c(O)ccc(O)c2C1=O (centres undefined)	250 nM	810 nM	IC50 (A549): 8300 nM; IC50 (K562): 19900 nM; IC50 [2]: 1900 nM; Activity (MDA-MB-231 [1]): Active; IC50 (HCT-116): 3200 nM; IC50 (MDA-MB-231 [3]): 4500 nM; IC50 (HT-29): 1300 nM; IC50 (KB): 12400 nM; IC50 [4]: 6900 nM
CC(C)=CC[C@@H](O)C1=CC(=O)c2c(O)ccc(O)c2C1=O [SHIKONIN]	440 nM	13400 nM	Activity (MDA-MB-231 [1]): Active
CC(C)C(NS(=O)(=O)c1cccc(Br)c1)C1=CC(=O)c2c(O)ccc(O)c2C1=O (centres undefined)	790 nM	860 nM	–
CC(=O)c1ccc(S(=O)(=O)NC(C)C2=CC(=O)c3c(O)ccc(O)c3C2=O)cc1 (centres undefined)	260 nM	5760 nM	–
CC(NS(=O)(=O)c1ccc(F)cc1)C1=CC(=O)c2c(O)ccc(O)c2C1=O (centres undefined)	90 nM	6410 nM	–
CC(C)C(NS(=O)(=O)c1ccc(Br)cc1)C1=CC(=O)c2c(O)ccc(O)c2C1=O (centres undefined)	–	7650 nM	–
COc1ccc(S(=O)(=O)NC(C2=CC(=O)c3c(O)ccc(O)c3C2=O)C(C)C)cc1 (centres undefined)	–	8950 nM	–
COc1ccc(S(=O)(=O)NC(C2=CC(=O)c3c(O)ccc(O)c3C2=O)C(C)C)c(OC)c1 (centres undefined)	400 nM	2750 nM	–
CC(NS(=O)(=O)c1ccccc1Br)C1=CC(=O)c2c(O)ccc(O)c2C1=O (centres undefined)	120 nM	6200 nM	Activity (MDA-MB-231 [1]): Active
CC(NS(=O)(=O)c1ccc(Br)cc1)C1=CC(=O)c2c(O)ccc(O)c2C1=O (centres undefined)	100 nM	5210 nM	–
Cc1ccc(S(=O)(=O)NC(C)C2=CC(=O)c3c(O)ccc(O)c3C2=O)cc1 (centres undefined)	30 nM	5340 nM	–
CCOC(=O)c1ccc(S(=O)(=O)NC(C2=CC(=O)c3c(O)ccc(O)c3C2=O)C(C)C)cc1 (centres undefined)	150 nM	850 nM	IC50 (A549): 11400 nM; IC50 (K562): 18200 nM; IC50 [2]: 2600 nM; IC50 (HCT-116): 3800 nM; IC50 (MDA-MB-231 [3]): 4700 nM; IC50 (HT-29): 2800 nM; IC50 (KB): 13200 nM; IC50 [4]: 11800 nM
CC(C)C(NS(=O)(=O)c1ccc(Cl)cc1)C1=CC(=O)c2c(O)ccc(O)c2C1=O (centres undefined)	–	8650 nM	–

Reference: ChEMBL document CHEMBL1143299, “Synthesis and biological activity of novel shikonin analogues” (Bioorg Med Chem Lett, 2009)
